According to ChEMBL document CHEMBL1151448, “Comparative antianaerobic activities of doripenem determined by MIC and time-kill analysis” (2008):
Converted amounts (≈) assume the structure as drawn. The source made the active and inactive calls. No cut-off for these calls is given here.

How the values were obtained:
[1] = test system: Bacteroides thetaiotaomicron; assay: Antimicrobial activity against beta lactamase-positive Bacteroides thetaiotaomicron isolated from intra-abdominal infection and pelvic inflammatory disease patients after 48 hrs by agar dilution method; assay type: functional
How it was run: (§1)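 CLSI agar dilution on brucella blood agar supplemented with laked sheep blood, hemin and vitamin K. Inocula of about 1 × 10^5 CFU/spot were applied by Steers replicator, and plates were incubated 48 h at 35°C in an anaerobic glove box. MIC was the concentration giving marked growth reduction versus the anaerobic control plate. QC strains were included each run, and β-lactamase was detected by Cefinase disk.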

Prevotella intermedia = assay: Antimicrobial activity against beta lactamase-positive Prevotella intermedia isolated from intra-abdominal infection and pelvic inflammatory disease patients after 48 hrs by time kill analysis; assay type: functional
How it was run: (§2)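 The MIC was read by inspecting macrodilution time-kill tubes. Vials held prereduced brucella broth with 5% laked horse blood cells, hemin 5 μg/ml and vitamin K1 1 μg/ml. Final inoculum was 10^6–10^7 CFU/ml, prepared inside the anaerobe chamber. Vials were incubated 48 h at 35°C in a shaking water bath.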

Finegoldia magna = assay: Antimicrobial activity against beta lactamase-positive Finegoldia magna isolated from intra-abdominal infection and pelvic inflammatory disease patients after 48 hrs by time kill analysis; assay type: functional; how it was run: as §2
Fusobacterium nucleatum [2] = assay: Antimicrobial activity against beta lactamase-positive Fusobacterium nucleatum isolated from intra-abdominal infection and pelvic inflammatory disease patients after 48 hrs by time kill analysis; assay type: functional; how it was run: as §2
Clostridium perfringens [3] = assay: Antimicrobial activity against Clostridium perfringens isolated from intra-abdominal infection and pelvic inflammatory disease patients after 48 hrs by time kill analysis; assay type: functional
How it was run: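 Macrodilution in prereduced brucella broth with 5% laked horse blood cells, 5 μg/ml hemin and 1 μg/ml vitamin K1. Final inoculum 10^6 to 10^7 CFU/ml, prepared inside the anaerobe chamber. Vials incubated 48 h at 35°C in a shaking water bath. MIC read by inspecting the time-kill tubes, alongside an antibiotic-free growth control.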

Bacteroides fragilis [4] = assay: Bactericidal activity against beta lactamase-positive Bacteroides fragilis isolated from intra-abdominal infection and pelvic inflammatory disease patients assessed as bacterial killing at 2 times MIC after 48 hrs by time kill analysis; assay type: functional
How it was run: (§3)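 Macrodilution time-kill in prereduced brucella broth with 5% laked horse blood, hemin 5 μg/ml and vitamin K1 1 μg/ml, at final inoculum 10^6–10^7 CFU/ml. […] Viable counts were taken at 6, 12, 24 and 48 h on plates incubated 48 h anaerobically. 99.9% kill was taken as bactericidal.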

[5] = test system: Bacteroides thetaiotaomicron; assay: Bactericidal activity against beta lactamase-positive Bacteroides thetaiotaomicron isolated from intra-abdominal infection and pelvic inflammatory disease patients assessed as bacterial killing at 2 times MIC after 48 hrs by time kill analysis; assay type: functional; how it was run: as §3
Prevotella disiens = assay: Antimicrobial activity against beta lactamase-positive Prevotella disiens isolated from intra-abdominal infection and pelvic inflammatory disease patients after 48 hrs by agar dilution method; assay type: functional; how it was run: as §1
Prevotella denticola = assay: Antimicrobial activity against beta lactamase-positive Prevotella denticola isolated from intra-abdominal infection and pelvic inflammatory disease patients after 48 hrs by agar dilution method; assay type: functional; how it was run: as §1
Prevotella buccae = assay: Antimicrobial activity against beta lactamase-positive Prevotella buccae isolated from intra-abdominal infection and pelvic inflammatory disease patients after 48 hrs by agar dilution method; assay type: functional; conditions: Segatella buccae; how it was run: as §1
Porphyromonas levii = assay: Antimicrobial activity against Porphyromonas levii isolated from intra-abdominal infection and pelvic inflammatory disease patients after 48 hrs by agar dilution method; assay type: functional; how it was run: as §1
Fusobacterium varium = assay: Antimicrobial activity against Fusobacterium varium isolated from intra-abdominal infection and pelvic inflammatory disease patients after 48 hrs by agar dilution method; assay type: functional; how it was run: as §1
Parvimonas micra = assay: Antimicrobial activity against Micromonas micros isolated from intra-abdominal infection and pelvic inflammatory disease patients after 48 hrs by agar dilution method; assay type: functional; how it was run: as §1
[6] = test system: Peptostreptococcus anaerobius; assay: Antimicrobial activity against Peptostreptococcus anaerobius isolated from intra-abdominal infection and pelvic inflammatory disease patients after 48 hrs by agar dilution method; assay type: functional; how it was run: as §1
Anaerococcus prevotii = assay: Antimicrobial activity against Anaerococcus prevotii isolated from intra-abdominal infection and pelvic inflammatory disease patients after 48 hrs by agar dilution method; assay type: functional; how it was run: as §1
[7] = test system: Peptoniphilus asaccharolyticus; assay: Antimicrobial activity against Peptoniphilus asaccharolyticus isolated from intra-abdominal infection and pelvic inflammatory disease patients after 48 hrs by agar dilution method; assay type: functional; how it was run: as §1
Clostridium perfringens [8] = assay: Antimicrobial activity against Clostridium perfringens isolated from intra-abdominal infection and pelvic inflammatory disease patients after 48 hrs by agar dilution method; assay type: functional
How it was run: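 CLSI agar dilution on brucella blood agar supplemented with laked sheep blood, hemin and vitamin K. Inoculum about 1 × 10^5 CFU/spot, applied by Steers replicator. Plates incubated 48 h at 35°C in an anaerobic glove box. MIC is the concentration giving marked growth reduction versus the anaerobic control plate. Standard QC strains included in each run.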

Clostridioides difficile [9] = assay: Antimicrobial activity against Clostridium difficile isolated from intra-abdominal infection and pelvic inflammatory disease patients after 48 hrs by agar dilution method; assay type: functional; how it was run: as §1
[10] = test system: Paraclostridium bifermentans; assay: Antimicrobial activity against Clostridium bifermentans isolated from intra-abdominal infection and pelvic inflammatory disease patients after 48 hrs by agar dilution method; assay type: functional; how it was run: as §1
Clostridium perfringens [11] = assay: Bactericidal activity against Clostridium perfringens isolated from intra-abdominal infection and pelvic inflammatory disease patients assessed as bacterial killing at 2 times MIC after 48 hrs by time kill analysis; assay type: functional
How it was run: (§4)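 Time-kill in prereduced brucella broth with 5% laked horse blood cells, hemin and vitamin K1. […] Viable counts taken at 6, 12, 24 and 48 h, plates incubated 48 h anaerobically. Kill scored as 90%, 99% or 99.9%; 99.9% defines bactericidal.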

Clostridioides difficile [12] = assay: Bactericidal activity against Clostridium difficile isolated from intra-abdominal infection and pelvic inflammatory disease patients assessed as 99.9% bacterial killing at 2 times MIC after 48 hrs by time kill analysis; assay type: functional, organism-based; how it was run: as §3
Bacteroides fragilis [13] = assay: Bactericidal activity against beta lactamase-positive Bacteroides fragilis isolated from intra-abdominal infection and pelvic inflammatory disease patients assessed as bacterial killing at MIC after 24 hrs by time kill analysis; assay type: functional; how it was run: as §3
[14] = test system: Bacteroides thetaiotaomicron; assay: Bactericidal activity against beta lactamase-positive Bacteroides thetaiotaomicron isolated from intra-abdominal infection and pelvic inflammatory disease patients assessed as bacterial killing at MIC after 24 hrs by time kill analysis; assay type: functional; how it was run: as §3
Fusobacterium nucleatum [15] = assay: Bactericidal activity against beta lactamase-positive Fusobacterium nucleatum isolated from intra-abdominal infection and pelvic inflammatory disease patients assessed as bacterial killing at MIC after 24 hrs by time kill analysis; assay type: functional
How it was run: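 Anaerobic macrodilution time-kill. Inoculum from brucella blood plates, prepared and diluted in prereduced brucella broth inside the anaerobe chamber. Final 10^6 to 10^7 CFU/ml in prereduced brucella broth with 5% laked horse blood cells, 5 μg/ml hemin and 1 μg/ml vitamin K1. […] Shaken at 35°C for 48 h. Viable counts taken at 6, 12, 24 and 48 h. 99.9% kill taken as bactericidal.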

Clostridium perfringens [16] = assay: Bactericidal activity against Clostridium perfringens isolated from intra-abdominal infection and pelvic inflammatory disease patients assessed as bacterial killing at MIC after 24 hrs by time kill analysis; assay type: functional; how it was run: as §4
Clostridioides difficile [17] = assay: Bactericidal activity against Clostridium difficile isolated from intra-abdominal infection and pelvic inflammatory disease patients assessed as bacterial killing at MIC after 24 hrs by time kill analysis; assay type: functional; how it was run: as §3

Work on C[C@@H](O)[C@H]1C(=O)N2C(C(=O)O)=C(S[C@@H]3CN[C@H](C(=O)N(C)C)C3)[C@H](C)[C@H]12 [MEROPENEM] yielded an MIC50 [1] of 0.25 µg/mL (≈ 0.652 µM), an MIC90 [1] of 0.5 µg/mL (≈ 1.3 µM) and an MIC (Prevotella intermedia) of 0.03 µg/mL (≈ 0.0782 µM). The MIC (Finegoldia magna) was 0.06 µg/mL (≈ 0.156 µM), the MIC (Fusobacterium nucleatum [2]) was 0.008 µg/mL (≈ 0.0209 µM) and the MIC (Clostridium perfringens [3]) was 0.03 µg/mL (≈ 0.0782 µM). For the same compound, the Activity (Bacteroides fragilis [4]) was 99%, the Activity [5] was 99% and the MIC (Prevotella disiens) was 0.03 µg/mL (≈ 0.0782 µM). The MIC50 (Prevotella disiens) was 0.03 µg/mL (≈ 0.0782 µM), the MIC90 (Prevotella disiens) was 0.125 µg/mL (≈ 0.326 µM) and the MIC50 (Prevotella denticola) was 0.06 µg/mL (≈ 0.156 µM). The MIC90 (Prevotella denticola) was 0.25 µg/mL (≈ 0.652 µM), the MIC (Prevotella buccae) was 0.06 µg/mL (≈ 0.156 µM) and the MIC50 (Prevotella buccae) was 0.06 µg/mL (≈ 0.156 µM). It also gave an MIC90 (Prevotella buccae) of 0.06 µg/mL (≈ 0.156 µM), an MIC (Porphyromonas levii) of no more than 0.016 µg/mL and an MIC50 (Fusobacterium varium) of 0.125 µg/mL (≈ 0.326 µM). The MIC90 (Fusobacterium varium) was 0.25 µg/mL (≈ 0.652 µM), the MIC (Parvimonas micra) was 0.03 µg/mL (≈ 0.0782 µM) and the MIC50 (Parvimonas micra) was 0.03 µg/mL (≈ 0.0782 µM). For the same compound, the MIC90 (Parvimonas micra) was 0.25 µg/mL (≈ 0.652 µM), the MIC [6] was 0.25 µg/mL (≈ 0.652 µM) and the MIC50 [6] was 0.25 µg/mL (≈ 0.652 µM). The MIC90 [6] was 2 µg/mL (≈ 5.22 µM), the MIC (Anaerococcus prevotii) was no more than 0.016 µg/mL and the MIC [7] was no more than 0.016 µg/mL. For the same compound, the MIC50 [7] was no more than 0.016 µg/mL, the MIC90 [7] was 0.03 µg/mL (≈ 0.0782 µM) and the MIC (Clostridium perfringens [8]) was no more than 0.016 µg/mL. The MIC50 (Clostridium perfringens [8]) was no more than 0.016 µg/mL, the MIC90 (Clostridium perfringens [8]) was no more than 0.016 µg/mL and the MIC50 (Clostridioides difficile [9]) was 2 µg/mL (≈ 5.22 µM). The MIC90 (Clostridioides difficile [9]) was 4 µg/mL (≈ 10.4 µM), the MIC [10] was 0.125 µg/mL (≈ 0.326 µM) and the Activity (Clostridium perfringens [11]) was 99%. The Activity (Clostridioides difficile [12]) was “inactive”, the Activity (Bacteroides fragilis [13]) was 90% and the Activity [14] was 90%. For the same compound, the Activity (Fusobacterium nucleatum [15]) was 90%, the Activity (Clostridium perfringens [16]) was 90% and the Activity (Clostridioides difficile [17]) was 90%.
